Tests used:
Plasmodium falciparum = test: Antiplasmodial activity after 48 hrs against chloroquine-sensitive Plasmodium falciparum D10 infected human erythrocytes by LDH reporter assay; type: functional, organism-based; settings: D10, 48 h
Procedure, shortened: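 Asexual erythrocytic P. falciparum D10 (CQ-sensitive) kept in continuous culture (modified Trager–Jensen); growth read by parasite lactate dehydrogenase assay (modified Makler). Samples from 2 mg/mL stocks in 10% DMSO, sonicated, suspensions allowed; tested from 100 µg/mL in 2-fold serial dilutions in complete medium, 10 concentrations down to 0.2 µg/mL. Chloroquine reference from 100 ng/mL. Duplicate, one occasion; IC50 from full dose-response.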

CHO [1] = test: Cytotoxicity against CHO cells by MTT assay; type: cell-based; settings: Cricetulus griseus
Procedure, shortened: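 MTT colorimetric growth/survival assay. Samples from 2 mg/mL stocks in 10% methanol or 10% DMSO, suspensions allowed, stored at -20 °C; 10-fold serial dilutions in complete medium, six concentrations. Emetine reference from 100 µg/mL down to 0.001 µg/mL. Triplicate, one occasion; IC50 by nonlinear dose-response curve fitting.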

[2] = Selectivity index, ratio of IC50 for CHO cells to IC50 for chloroquine-sensitive Plasmodium falciparum D10; type: toxicity, cell-based; settings: hamster, read-out: Ratio IC50
CHO [3] = test: Cytotoxicity against CHO cells at 100 ug/mL by MTT assay; type: cell-based, Cricetulus griseus; settings: chinese hamster

| SMILES | IC50 (Plasmodium falciparum) [µM] | IC90 (Plasmodium falciparum) [µM] | IC50 (CHO [1]) [µM] | selectivity ratio [2] | Activity (CHO [3]) |
| --- | --- | --- | --- | --- | --- |
| CCCN[C@@H](c1ccccc1)[C@H](CO)Oc1ccccc1 | 85.2 | – | – | – | – |
| CCCN[C@@H](c1ccc(C)cc1)[C@H](CO)Oc1ccccc1 | 13.7 | 252 | 326 | 23.8 | – |
| CCCN[C@@H](c1ccc(OC)cc1)[C@H](CO)Oc1ccccc1 | 16.4 | 47.8 | 145 | 8.8 | – |
| CCCN[C@@H](c1cccc(OC)c1)[C@H](CO)Oc1ccccc1 | 25.2 | 102 | – | – | – |
| Cc1ccc([C@H](NCC(C)C)[C@H](CO)OCc2ccccc2)cc1 (relative stereo) | 15.3 | 70.8 | 144 | 9.4 | – |
| COc1cccc([C@@H](NC2CCCCC2)[C@H](CO)OC)c1 (relative stereo) | 175 | – | – | – | – |
| CO[C@@H]1COCN(C(C)(C)C)[C@@H]1c1ccc(C)cc1 (relative stereo) | 121 | – | – | – | – |
| COc1cccc([C@@H]2[C@H](OC)COCN2C2CCCCC2)c1 (relative stereo) | 42.6 | – | – | – | – |
| Cc1ccc([C@@H]([C@H](CO)OCc2ccccc2)N(C)CC(C)C)cc1 (relative stereo) | 82 | – | – | – | – |
| CCN(CC)CCCC(C)Nc1ccnc2cc(Cl)ccc12 (centres undefined) [CHLOROQUINE] | – | 0.067 | – | – | – |
| CC[C@H]1CN2CCc3cc(OC)c(OC)cc3[C@@H]2C[C@@H]1C[C@H]1NCCc2cc(OC)c(OC)cc21 [EMETINE] | – | – | 0.108 | – | – |

The next lines start with results.

| IC50 (Plasmodium falciparum) [µM] | IC90 (Plasmodium falciparum) [µM] | SMILES | IC50 (CHO [1]) [µM] | selectivity ratio [2] | Activity (CHO [3]) |
| --- | --- | --- | --- | --- | --- |
| 87.1 | – | CCCN1COC[C@@H](Oc2ccccc2)[C@H]1c1ccc(OC)cc1 | – | – | – |
| 6.36 | 12.5 | OC[C@H](OCc1ccccc1)[C@H](Nc1ccccc1)c1ccc(Cl)cc1 (relative stereo) | – | – | Non-toxic |
| 10.5 | 43.1 | OC[C@H](OCc1ccccc1)[C@@H](NCc1ccccc1)c1ccccc1Br (relative stereo) | – | – | Non-toxic |
| 45.9 | 165 | CC(C)N[C@@H](c1ccccc1)[C@H](CO)OCc1ccccc1 (relative stereo) | – | – | – |
| 25.1 | 223 | OC[C@H](Oc1ccccc1)[C@@H](NCc1ccccc1)c1ccccc1F (relative stereo) | – | – | – |
| 66.3 | – | CC(C)N1COC[C@@H](OCc2ccccc2)[C@H]1c1ccccc1 (relative stereo) | – | – | – |
| 30.3 | – | Cc1ccc([C@@H]2[C@H](OCc3ccccc3)COCN2CC(C)C)cc1 (relative stereo) | – | – | – |
| 19.4 | 138 | Clc1ccc([C@@H]2[C@H](OCc3ccccc3)COCN2c2ccccc2)cc1 (relative stereo) | – | – | – |
| 16.8 | 118 | Fc1ccccc1[C@@H]1[C@H](Oc2ccccc2)COCN1Cc1ccccc1 (relative stereo) | – | – | Non-toxic |
| 84.9 | – | CCCN1COC[C@@H](Oc2ccccc2)[C@H]1c1ccccc1 (relative stereo) | – | – | – |
| 14.1 | 38.6 | Brc1ccccc1[C@@H]1[C@H](OCc2ccccc2)COCN1Cc1ccccc1 (relative stereo) | – | – | Non-toxic |
| 129 | – | CCCN1COC[C@@H](Oc2ccccc2)[C@H]1c1ccc(C)cc1 (relative stereo) | – | – | – |

From ChEMBL document CHEMBL1136969, “Synthesis of novel 2-alkoxy-3-amino-3-arylpropan-1-ols and 5-alkoxy-4-aryl-1,3-oxazinanes with antimalarial activity” (J Med Chem, 2009)
